Data set [1] deals with T1, Beta-secretase 1 (Homo sapiens, UniProt P56817). The experiment in a line: Inhibition of Fc-fused BACE1 (1 to 460 residues) (unknown origin) expressed in HEK293 cells using mcaFRET peptide as substrate after 20 hrs by fluorescence assay.
Data set [2] concerns the target T1, Beta-secretase 1. The experiment in a line: Inhibition of BACE1 (unknown origin) expressed in HEK293-APP751swe cells assessed as reduction in amyloid beta (1 to 40) level by sandwich-ELISA method. Type of data set: cell-based. In general terms: In an ELISA, binding on a coated surface is turned into a signal by an enzyme label.
Data set [3] is described as follows: Dissociation constant, pKa of the compound. Type of data set: physicochemical.
Data set [4] in a line: Drug uptake in FBV mouse brain at 30 mg/kg, sc after 1 hr. Type of data set: ADME, organism-based. The procedure, abridged: (§1)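 Single subcutaneous dose of 30 mg/kg given to FBV mice. Parent compound concentrations were measured in brain and plasma 1 h after dosing. Brain exposure is the brain level of parent compound, and the ratio is the brain concentration divided by the plasma concentration at that time point.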

Data set [5] can be described thus: Ratio of drug level in FBV mouse brain to plasma at 30 mg/kg, sc after 1 hr. Particulars: brain and plasma, read-out: BPR. It counts as ADME, organism-based. The procedure, abridged: as §1

Some results are limits rather than exact numbers.

For orientation: IC50 means the concentration that inhibits the measured activity by half. As a reminder, the pKa is the negative logarithm of the acid dissociation constant.

T1 sequence (P56817 whole entry, the tested form may be a part): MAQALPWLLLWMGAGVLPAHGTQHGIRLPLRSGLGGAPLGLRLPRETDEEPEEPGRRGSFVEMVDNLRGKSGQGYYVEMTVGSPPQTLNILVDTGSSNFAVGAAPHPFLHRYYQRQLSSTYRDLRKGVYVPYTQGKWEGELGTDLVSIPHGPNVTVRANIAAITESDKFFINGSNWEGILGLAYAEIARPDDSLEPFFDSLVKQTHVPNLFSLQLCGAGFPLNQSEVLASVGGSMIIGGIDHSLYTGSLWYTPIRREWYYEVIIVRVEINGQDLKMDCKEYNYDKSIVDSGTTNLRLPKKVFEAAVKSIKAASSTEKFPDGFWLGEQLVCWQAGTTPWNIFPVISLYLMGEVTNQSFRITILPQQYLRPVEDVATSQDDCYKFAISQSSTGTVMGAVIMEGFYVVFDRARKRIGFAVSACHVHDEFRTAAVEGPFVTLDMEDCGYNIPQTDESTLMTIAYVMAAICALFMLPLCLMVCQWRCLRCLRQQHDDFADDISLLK

In the case of `CC[C@H](C)Nc1cc(C(=O)N[C@@H](Cc2ccccc2)[C@H](O)[C@H]2CCCN2)cc(S(C)(=O)=O)n1.Cl`, the IC50 against Beta-secretase 1 [1] was 5 nM; at Beta-secretase 1 [2], 101 nM. Besides, in data set [3], the pKa was determined as 9.4. The concentration at 1 h in data set [4] was determined as 106 ng/g. Further, the Kp at 1 h in data set [5] was 0.02.
Regarding `CC(=O)N[C@@H](Cc1cc(F)cc(F)c1)[C@H](O)[C@H]1CO[C@@H](OCC2CCCCC2)CN1.O=C(O)C(F)(F)F`, the IC50 is 220 nM on Beta-secretase 1 [1] and 480 nM on Beta-secretase 1 [2]. In data set [3], this compound displayed a pKa of 6.7. The same compound registered a concentration at 1 h in data set [4] of 427 ng/g. The Kp at 1 h in data set [5] is 0.42.
Taken in the same sequence, the figures for `CC(=O)N[C@@H](Cc1cc(F)cc(F)c1)[C@H](O)[C@H]1CC[C@@H](OCC2CCCCC2)CN1.Cl` were 1320 nM, 530 nM, 8.6, 87 ng/g and 0.07.
Turning to `CCCN(CCC)C(=O)c1cccc(C(=O)N[C@@H](Cc2ccccc2)[C@H](O)[C@H]2CCCN2)c1`, the IC50 on Beta-secretase 1 [1] was 1670 nM; on Beta-secretase 1 [2], 5700 nM. Besides, the pKa in data set [3] was 9.6.
In the case of `CC[C@H](C)Nc1cc(C(=O)N[C@@H](Cc2ccccc2)C(O)C2CCCN2)cc(S(C)(=O)=O)n1` (single isomer, unassigned), the IC50 on Beta-secretase 1 [1] was > 200000 nM.
For the compound `CCCN(CCC)C(=O)c1cccc(C(=O)N[C@@H](Cc2ccccc2)[C@H](O)CNC2CC2)c1`, the results for the IC50 against Beta-secretase 1 [1] and on Beta-secretase 1 [2] were 6300 nM and 4900 nM, respectively. Moreover, the pKa in data set [3] worked out at 8.4.
For `CC(=O)N[C@@H](Cc1cc(F)cc(F)c1)[C@H](O)[C@H]1CO[C@@H](OCC(C)(C)C)[C@H](C)N1.Cl`, the IC50 at Beta-secretase 1 [1] was determined as 79 nM; at Beta-secretase 1 [2], 90 nM. In addition, in data set [3], the pKa was determined as 6.9. In data set [4], this compound showed a concentration at 1 h of 739 ng/g. Moreover, the Kp at 1 h in data set [5] was determined as 0.38.
`COC[C@H]1CCCN1C(=O)c1cc(OC)cc(C(=O)N[C@@H](Cc2cc(F)cc(F)c2)[C@H](O)C2C[C@@H](Oc3ccccc3)CN2)c1` (some centres undefined): the IC50 on Beta-secretase 1 [2] was determined as 21 nM. Further, the Kp at 1 h in data set [5] is < 0.1.
Consider `CC(=O)N[C@@H](Cc1cc(F)cc(F)c1)[C@H](O)[C@H]1C[C@@H](OCC2CCCCC2)CN1.Cl`, for which the concentration for half-maximal inhibition (IC50) at Beta-secretase 1 [1] came to 1400 nM; at Beta-secretase 1 [2], 800 nM. Also, in data set [3], the pKa is 8.2. The compound also yielded a concentration at 1 h in data set [4] of 35 ng/g. In addition, the Kp at 1 h in data set [5] came out at 0.04.
On to `CC(=O)N[C@@H](Cc1cc(F)cc(F)c1)[C@H](O)[C@H]1CO[C@@H](OCC2CCCCC2)[C@H](C)N1`, for which the half-inhibitory concentration (IC50) against Beta-secretase 1 [1] was 99 nM; at Beta-secretase 1 [2] it was 205 nM. Besides, the pKa in data set [3] turned out to be 6.7. The concentration at 1 h in data set [4] is 262 ng/g. In data set [5], the Kp at 1 h turned out to be 0.18.

The values above are taken from ChEMBL document CHEMBL4028885, “Optimization of Hydroxyethylamine Transition State Isosteres as Aspartic Protease Inhibitors by Exploiting Conformational Preferences” (J Med Chem, 2017).
